ChEMBL document CHEMBL3784971, “Synthesis, characterization, antimicrobial and biofilm inhibitory studies of new esterquats” (Bioorg Med Chem Lett, 2016)
Converted amounts (≈) assume the structure as drawn. The source made the active and inactive calls. The calls are words filed in the database; no cut-off is given here.

Columns and labels:
Staphylococcus aureus [1] = assay: Antimicrobial activity against Staphylococcus aureus MTCC 96 assessed as growth inhibition after 24 hrs by agar well diffusion method; assay type: functional; conditions: MTCC 96, 24 h
Bacillus subtilis [2] = assay: Antimicrobial activity against Bacillus subtilis MTCC 121 assessed as growth inhibition after 24 hrs by agar well diffusion method; assay type: functional; conditions: MTCC 121, 24 h
Staphylococcus aureus [3] = assay: Antimicrobial activity against Staphylococcus aureus MLS16 MTCC 2940 assessed as growth inhibition after 24 hrs by agar well diffusion method; assay type: functional; conditions: MLS16 MTCC 2940, 24 h
Micrococcus luteus [4] = assay: Antimicrobial activity against Micrococcus luteus MTCC 2470 assessed as growth inhibition after 24 hrs by agar well diffusion method; assay type: functional; conditions: MTCC 2470, 24 h
Raoultella planticola [5] = assay: Antimicrobial activity against Klebsiella planticola MTCC 530 assessed as growth inhibition after 24 hrs by agar well diffusion method; assay type: functional; conditions: MTCC 530, 24 h
Escherichia coli [6] = assay: Antimicrobial activity against Escherichia coli MTCC 739 assessed as growth inhibition after 24 hrs by agar well diffusion method; assay type: functional; conditions: MTCC 739, 24 h
Pseudomonas aeruginosa = assay: Antimicrobial activity against Pseudomonas aeruginosa MTCC 2453 assessed as growth inhibition after 24 hrs by agar well diffusion method; assay type: functional; conditions: MTCC 2453, 24 h
Candida albicans [7] = assay: Antimicrobial activity against Candida albicans MTCC 3017 assessed as growth inhibition after 24 hrs by agar well diffusion method; assay type: functional; conditions: MTCC 3017, 24 h
Candida albicans [8] = assay: Antimicrobial activity against Candida albicans MTCC 183 assessed as growth inhibition after 24 hrs by agar well diffusion method; assay type: functional; conditions: MTCC 183, 24 h
Candida albicans [9] = assay: Antimicrobial activity against Candida albicans MTCC 227 assessed as growth inhibition after 24 hrs by agar well diffusion method; assay type: functional; conditions: MTCC 227, 24 h
Candida albicans [10] = assay: Antimicrobial activity against Candida albicans MTCC 854 assessed as growth inhibition after 24 hrs by agar well diffusion method; assay type: functional; conditions: MTCC 854, 24 h
Candida albicans [11] = assay: Antimicrobial activity against Candida albicans MTCC 1637 assessed as growth inhibition after 24 hrs by agar well diffusion method; assay type: functional; conditions: MTCC 1637, 24 h
Candida albicans [12] = assay: Antimicrobial activity against Candida albicans MTCC 3018 assessed as growth inhibition after 24 hrs by agar well diffusion method; assay type: functional; conditions: MTCC 3018, 24 h
Candida albicans [13] = assay: Antimicrobial activity against Candida albicans MTCC 3958 assessed as growth inhibition after 24 hrs by agar well diffusion method; assay type: functional; conditions: MTCC 3958, 24 h
Candida albicans [14] = assay: Antimicrobial activity against Candida albicans MTCC 4748 assessed as growth inhibition after 24 hrs by agar well diffusion method; assay type: functional; conditions: MTCC 4748, 24 h
Candida albicans [15] = assay: Antimicrobial activity against Candida albicans MTCC 7315 assessed as growth inhibition after 24 hrs by agar well diffusion method; assay type: functional; conditions: MTCC 7315, 24 h
Candida parapsilosis [16] = assay: Antimicrobial activity against Candida parapsilosis MTCC 1744 assessed as growth inhibition after 24 hrs by agar well diffusion method; assay type: functional; conditions: Lodderomyces parapsilosis, MTCC 1744, 24 h
[Candida] aaseri [17] = Antimicrobial activity against Candida aaseri MTCC 1962 assessed as growth inhibition after 24 hrs by agar well diffusion method; assay type: functional; conditions: Yamadazyma aaseri, MTCC 1962, 24 h
Nakaseomyces glabratus [18] = assay: Antimicrobial activity against Candida glabrata MTCC 3019 assessed as growth inhibition after 24 hrs by agar well diffusion method; assay type: functional; conditions: MTCC 3019, 24 h
Pichia kudriavzevii [19] = assay: Antimicrobial activity against Candida krusei MTCC 3020 assessed as growth inhibition after 24 hrs by agar well diffusion method; assay type: functional; conditions: MTCC 3020, 24 h
Pichia sporocuriosa [20] = assay: Antimicrobial activity against Issatchenkia hanoiensis MTCC 4755 assessed as growth inhibition after 24 hrs by agar well diffusion method; assay type: functional; conditions: MTCC 4755, 24 h
Staphylococcus aureus [21] = assay: Bactericidal activity against Staphylococcus aureus MTCC 96 after 24 hrs by serial dilution method; assay type: functional; conditions: MTCC 96, 24 h
Bacillus subtilis [22] = assay: Bactericidal activity against Bacillus subtilis MTCC 121 after 24 hrs by serial dilution method; assay type: functional; conditions: MTCC 121, 24 h
Staphylococcus aureus [23] = assay: Bactericidal activity against Staphylococcus aureus MLS16 MTCC 2940 after 24 hrs by serial dilution method; assay type: functional; conditions: MLS16 MTCC 2940, 24 h
Micrococcus luteus [24] = assay: Bactericidal activity against Micrococcus luteus MTCC 2470 after 24 hrs by serial dilution method; assay type: functional; conditions: MTCC 2470, 24 h
Raoultella planticola [25] = assay: Bactericidal activity against Klebsiella planticola MTCC 530 after 24 hrs by serial dilution method; assay type: functional; conditions: MTCC 530, 24 h
Escherichia coli [26] = assay: Bactericidal activity against Escherichia coli MTCC 739 after 24 hrs by serial dilution method; assay type: functional; conditions: MTCC 739, 24 h
Candida albicans [27] = assay: Fungicidal activity against Candida albicans MTCC 3017 after 24 hrs by serial dilution method; assay type: functional; conditions: MTCC 3017, 24 h
Candida albicans [28] = assay: Fungicidal activity against Candida albicans MTCC 183 after 24 hrs by serial dilution method; assay type: functional; conditions: MTCC 183, 24 h
Candida albicans [29] = assay: Fungicidal activity against Candida albicans MTCC 227 after 24 hrs by serial dilution method; assay type: functional; conditions: MTCC 227, 24 h
Candida albicans [30] = assay: Fungicidal activity against Candida albicans MTCC 854 after 24 hrs by serial dilution method; assay type: functional; conditions: MTCC 854, 24 h
Candida albicans [31] = assay: Fungicidal activity against Candida albicans MTCC 1637 after 24 hrs by serial dilution method; assay type: functional; conditions: MTCC 1637, 24 h
Candida albicans [32] = assay: Fungicidal activity against Candida albicans MTCC 3018 after 24 hrs by serial dilution method; assay type: functional; conditions: MTCC 3018, 24 h
Candida albicans [33] = assay: Fungicidal activity against Candida albicans MTCC 3958 after 24 hrs by serial dilution method; assay type: functional; conditions: MTCC 3958, 24 h
Candida albicans [34] = assay: Fungicidal activity against Candida albicans MTCC 4748 after 24 hrs by serial dilution method; assay type: functional; conditions: MTCC 4748, 24 h
Candida albicans [35] = assay: Fungicidal activity against Candida albicans MTCC 7315 after 24 hrs by serial dilution method; assay type: functional; conditions: MTCC 7315, 24 h
Candida parapsilosis [36] = assay: Fungicidal activity against Candida parapsilosis MTCC 1744 after 24 hrs by serial dilution method; assay type: functional; conditions: Lodderomyces parapsilosis, MTCC 1744, 24 h
[Candida] aaseri [37] = Fungicidal activity against Candida aaseri MTCC 1962 after 24 hrs by serial dilution method; assay type: functional; conditions: Yamadazyma aaseri, MTCC 1962, 24 h
Nakaseomyces glabratus [38] = assay: Fungicidal activity against Candida glabrata MTCC 3019 after 24 hrs by serial dilution method; assay type: functional; conditions: MTCC 3019, 24 h
Pichia kudriavzevii [39] = assay: Fungicidal activity against Candida krusei MTCC 3020 after 24 hrs by serial dilution method; assay type: functional; conditions: MTCC 3020, 24 h
Pichia sporocuriosa [40] = assay: Fungicidal activity against Issatchenkia hanoiensis MTCC 4755 after 24 hrs by serial dilution method; assay type: functional; conditions: MTCC 4755, 24 h
Staphylococcus aureus [41] = assay: Antibiofilm activity against Staphylococcus aureus MTCC 96 after 24 hrs by crystal violet staining based assay; assay type: functional, organism-based; conditions: MTCC 96, 24 h
Method in brief: (§1)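 Biofilm inhibition tested for amine esters and esterquats. IC50 values (µg/mL) are the mean of three determinations, with ciprofloxacin as reference.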

Bacillus subtilis [42] = assay: Antibiofilm activity against Bacillus subtilis MTCC 121 after 24 hrs by crystal violet staining based assay; assay type: functional, organism-based; conditions: MTCC 121, 24 h; method in brief: as §1
Staphylococcus aureus [43] = assay: Antibiofilm activity against Staphylococcus aureus MLS16 MTCC 2940 after 24 hrs by crystal violet staining based assay; assay type: functional, organism-based; conditions: MLS16 MTCC 2940, 24 h; method in brief: as §1
Micrococcus luteus [44] = assay: Antibiofilm activity against Micrococcus luteus MTCC 2470 after 24 hrs by crystal violet staining based assay; assay type: functional, organism-based; conditions: MTCC 2470, 24 h; method in brief: as §1
Staphylococcus aureus [45] = assay: Bactericidal activity against Staphylococcus aureus MLS16 MTCC 2940 sessile forms assessed as increase in intracellular ROS accumulation in at 0.5 to 2 ug/mL after 24 hrs by DCFHDA staining based fluorometric assay; assay type: functional, organism-based
Method in brief: (§2)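 Intracellular ROS measured in cells of mature biofilms using the general ROS fluorescent probe 2′,7′-dichlorofluorescein-diacetate (DCFH-DA), read as increase in fluorescence. Sessile cells and the supernatant were measured separately.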

Staphylococcus aureus [46] = assay: Bactericidal activity against Staphylococcus aureus MLS16 MTCC 2940 assessed as increase in intracellular ROS accumulation in at 0.5 to 2 ug/mL after 24 hrs by DCFHDA staining based fluorometric assay; assay type: functional, organism-based; method in brief: as §2

CCCCCC[N+](C)(CCCCCCCCCCC(=O)OC)CCCCCCCCCCC(=O)OC.[Cl-]
MIC (Staphylococcus aureus [1]): 3.9 µg/mL
MIC (Bacillus subtilis [2]): 7.8 µg/mL
MIC (Staphylococcus aureus [3]): 3.9 µg/mL
MIC (Micrococcus luteus [4]): 1.9 µg/mL
MIC (Raoultella planticola [5]): > 125 µg/mL
MIC (Escherichia coli [6]): > 125 µg/mL
MIC (Pseudomonas aeruginosa): > 125 µg/mL
MIC (Candida albicans [7]): 7.8 µg/mL
MIC (Candida albicans [8]): 15.6 µg/mL
MIC (Candida albicans [9]): 15.6 µg/mL
MIC (Candida albicans [10]): 31.2 µg/mL
MIC (Candida albicans [11]): 15.6 µg/mL
MIC (Candida albicans [12]): 15.6 µg/mL
MIC (Candida albicans [13]): 15.6 µg/mL
MIC (Candida albicans [14]): 7.8 µg/mL
MIC (Candida albicans [15]): 15.6 µg/mL
MIC (Candida parapsilosis [16]): 15.6 µg/mL
MIC ([Candida] aaseri [17]): 7.8 µg/mL
MIC (Nakaseomyces glabratus [18]): 15.6 µg/mL
MIC (Pichia kudriavzevii [19]): 31.2 µg/mL
MIC (Pichia sporocuriosa [20]): 15.6 µg/mL
MBC (Staphylococcus aureus [21]): 7.8 µg/mL
MBC (Bacillus subtilis [22]): 15.6 µg/mL
MBC (Staphylococcus aureus [23]): 3.9 µg/mL
MBC (Micrococcus luteus [24]): 3.9 µg/mL
MBC (Raoultella planticola [25]): > 125 µg/mL
MBC (Escherichia coli [26]): > 125 µg/mL
MFC (Candida albicans [27]): 15.6 µg/mL
MFC (Candida albicans [28]): 31.2 µg/mL
MFC (Candida albicans [29]): 31.2 µg/mL
MFC (Candida albicans [30]): 62.5 µg/mL
MFC (Candida albicans [31]): 31.2 µg/mL
MFC (Candida albicans [32]): 31.2 µg/mL
MFC (Candida albicans [33]): 15.6 µg/mL
MFC (Candida albicans [34]): 7.8 µg/mL
MFC (Candida albicans [35]): 31.2 µg/mL
MFC (Candida parapsilosis [36]): 31.2 µg/mL
MFC ([Candida] aaseri [37]): 15.6 µg/mL
MFC (Nakaseomyces glabratus [38]): 31.2 µg/mL
MFC (Pichia kudriavzevii [39]): 62.5 µg/mL
MFC (Pichia sporocuriosa [40]): 31.2 µg/mL
IC50 (Staphylococcus aureus [41]): 1.9 µg/mL
IC50 (Bacillus subtilis [42]): 4.1 µg/mL
IC50 (Staphylococcus aureus [43]): 0.9 µg/mL
IC50 (Micrococcus luteus [44]): 1.5 µg/mL
Activity (Staphylococcus aureus [45]): Active

O=C(O)c1cn(C2CC2)c2cc(N3CCNCC3)c(F)cc2c1=O [CIPROFLOXACIN]
MIC (Staphylococcus aureus [1]): 0.9 µg/mL (≈ 2.72 µM)
MIC (Bacillus subtilis [2]): 0.9 µg/mL (≈ 2.72 µM)
MIC (Staphylococcus aureus [3]): 0.9 µg/mL (≈ 2.72 µM)
MIC (Micrococcus luteus [4]): 0.9 µg/mL (≈ 2.72 µM)
MIC (Raoultella planticola [5]): 0.9 µg/mL (≈ 2.72 µM)
MIC (Escherichia coli [6]): 0.9 µg/mL (≈ 2.72 µM)
MIC (Pseudomonas aeruginosa): 0.9 µg/mL (≈ 2.72 µM)
MBC (Staphylococcus aureus [21]): 1.9 µg/mL (≈ 5.73 µM)
MBC (Bacillus subtilis [22]): 0.9 µg/mL (≈ 2.72 µM)
MBC (Staphylococcus aureus [23]): 0.9 µg/mL (≈ 2.72 µM)
MBC (Micrococcus luteus [24]): 1.9 µg/mL (≈ 5.73 µM)
MBC (Raoultella planticola [25]): 1.9 µg/mL (≈ 5.73 µM)
MBC (Escherichia coli [26]): 1.9 µg/mL (≈ 5.73 µM)
IC50 (Bacillus subtilis [42]): 0.5 µg/mL (≈ 1.51 µM)
IC50 (Staphylococcus aureus [43]): 0.4 µg/mL (≈ 1.21 µM)
IC50 (Micrococcus luteus [44]): 0.6 µg/mL (≈ 1.81 µM)
Activity (Staphylococcus aureus [46]): Active
